Measured values reported in ChEMBL document CHEMBL2390862, “Enmein-type diterpenoid analogs from natural kaurene-type oridonin: Synthesis and their antitumor biological evaluation” (Eur J Med Chem, 2013).

Key:
[1] = Cytotoxicity against human CaEs17 cells after 72 hrs by MTT assay; assay type: functional, cell-based; details: CaEs17, 72 h
Outline: (§1)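 K562, CaEs-17, Bel-7402 and MGC-803 cells in log phase seeded at 5 × 10⁴ cells/mL, incubated with or without test compounds at 37 °C, 5% CO₂; after 72 h MTT (5 mg/mL stock) added for 4 h, formazan dissolved in DMSO, OD read at 490 nm. Negative reference 0.1% DMSO, Taxol positive control. IC50 as mean ± S.D. of three independent experiments.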

[2] = tested on: Bel-7402; experiment: Cytotoxicity against human Bel7402 cells after 72 hrs by MTT assay; assay type: functional, cell-based; details: Bel-7402, 72 h; outline: as §1
[3] = tested on: MGC-803; experiment: Cytotoxicity against human MGC803 cells after 72 hrs by MTT assay; assay type: functional, cell-based; details: MGC-803, 72 h; outline: as §1
[4] = tested on: K562; experiment: Cytotoxicity against human K562 cells after 72 hrs by MTT assay; assay type: functional, cell-based; details: K562, 72 h; outline: as §1
[5] = tested on: Bel-7402; experiment: Induction of mitochondrial membrane depolarization in human Bel7402 cells assessed as normal cells at 0.3 uM after 48 hrs by JC-1 staining-based flow cytometry; assay type: functional
[6] = tested on: Bel-7402; experiment: Induction of apoptosis in human Bel7402 cells assessed as early and late apoptotic cells at 0.6 uM after 2 days by Annexin-V/FITC-propidium iodide staining-based flow cytometry (reference value: 4.8 %); assay type: functional
[7] = tested on: Bel-7402; experiment: Induction of apoptosis in human Bel7402 cells assessed as early and late apoptotic cells at 0.3 uM after 2 days by Annexin-V/FITC-propidium iodide staining-based flow cytometry (reference value: 4.8 %); assay type: functional
[8] = tested on: Bel-7402; experiment: Induction of apoptosis in human Bel7402 cells assessed as early and late apoptotic cells at 0.15 uM after 2 days by Annexin-V/FITC-propidium iodide staining-based flow cytometry (reference value: 4.8 %); assay type: functional
[9] = tested on: Bel-7402; experiment: Induction of apoptosis in human Bel7402 cells assessed as late apoptotic cells at 0.6 uM after 2 days by Annexin-V/FITC-propidium iodide staining-based flow cytometry (reference value: 2.2 %); assay type: functional
[10] = tested on: Bel-7402; experiment: Induction of apoptosis in human Bel7402 cells assessed as late apoptotic cells at 0.3 uM after 2 days by Annexin-V/FITC-propidium iodide staining-based flow cytometry (reference value: 2.2 %); assay type: functional
[11] = tested on: Bel-7402; experiment: Induction of apoptosis in human Bel7402 cells assessed as late apoptotic cells at 0.15 uM after 2 days by Annexin-V/FITC-propidium iodide staining-based flow cytometry (reference value: 2.2 %); assay type: functional
[12] = tested on: Bel-7402; experiment: Induction of apoptosis in human Bel7402 cells assessed as viable cells at 0.6 uM after 2 days by Annexin-V/FITC-propidium iodide staining-based flow cytometry (reference value: 94.1 %); assay type: functional; details: Bel-7402, 48 h, read-out: Activity
[13] = tested on: Bel-7402; experiment: Induction of apoptosis in human Bel7402 cells assessed as viable cells at 0.3 uM after 2 days by Annexin-V/FITC-propidium iodide staining-based flow cytometry (reference value: 94.1 %); assay type: functional; details: Bel-7402, 48 h, read-out: Activity
[14] = tested on: Bel-7402; experiment: Induction of apoptosis in human Bel7402 cells assessed as viable cells at 0.15 uM after 2 days by Annexin-V/FITC-propidium iodide staining-based flow cytometry (reference value: 94.1 %); assay type: functional; details: Bel-7402, 48 h, read-out: Activity
[15] = tested on: Bel-7402; experiment: Induction of apoptosis in human Bel7402 cells assessed as early apoptotic cells at 0.6 uM after 2 days by Annexin-V/FITC-propidium iodide staining-based flow cytometry (reference value: 2.6 %); assay type: functional
[16] = tested on: Bel-7402; experiment: Induction of apoptosis in human Bel7402 cells assessed as early apoptotic cells at 0.3 uM after 2 days by Annexin-V/FITC-propidium iodide staining-based flow cytometry (reference value: 2.6 %); assay type: functional
[17] = tested on: Bel-7402; experiment: Induction of apoptosis in human Bel7402 cells assessed as early apoptotic cells at 0.15 uM after 2 days by Annexin-V/FITC-propidium iodide staining-based flow cytometry (reference value: 2.6 %); assay type: functional
[18] = tested on: Bel-7402; experiment: Induction of apoptosis in human Bel7402 cells assessed as necrotic cells at 0.6 uM after 2 days by Annexin-V/FITC-propidium iodide staining-based flow cytometry (reference value: 1.1 %); assay type: functional
[19] = tested on: Bel-7402; experiment: Induction of apoptosis in human Bel7402 cells assessed as necrotic cells at 0.3 uM after 2 days by Annexin-V/FITC-propidium iodide staining-based flow cytometry (reference value: 1.1 %); assay type: functional
[20] = tested on: Bel-7402; experiment: Induction of apoptosis in human Bel7402 cells assessed as necrotic cells at 0.15 uM after 2 days by Annexin-V/FITC-propidium iodide staining-based flow cytometry (reference value: 1.1 %); assay type: functional
[21] = tested on: Bel-7402; experiment: Induction of apoptosis in human Bel7402 cells after 2 days by Annexin-V/FITC-propidium iodide staining-based flow cytometry; assay type: functional, cell-based
[22] = tested on: Bel-7402; experiment: Induction of apoptosis in human Bel7402 cells at 0.6 uM after 48 hrs by propidium iodide staining-based FACS analysis (reference value: 1.67 %); assay type: functional
Outline: (§2)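 Bel-7402 cells seeded at 5.0 × 10³ cells/well and incubated 24 h at 37 °C, then exposed to test compound or DMSO solvent control for 48 h. Cells fixed in 70% ethanol, RNase-treated, PI-stained; DNA content of nuclei measured by flow cytometry.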

[23] = tested on: Bel-7402; experiment: Induction of apoptosis in human Bel7402 cells at 0.3 uM after 48 hrs by propidium iodide staining-based FACS analysis (reference value: 1.67 %); assay type: functional; outline: as §2
[24] = tested on: Bel-7402; experiment: Induction of apoptosis in human Bel7402 cells at 0.15 uM after 48 hrs by propidium iodide staining-based FACS analysis (reference value: 1.67 %); assay type: functional; outline: as §2
[25] = tested on: Bel-7402; experiment: Cell cycle arrest in human Bel7402 cells assessed as accumulation at G2/M phase at 0.6 uM after 48 hrs by propidium iodide staining-based FACS analysis (reference value: 12.60 %); assay type: functional; outline: as §2
[26] = tested on: Bel-7402; experiment: Cell cycle arrest in human Bel7402 cells assessed as accumulation at G2/M phase at 0.3 uM after 48 hrs by propidium iodide staining-based FACS analysis (reference value: 12.60 %); assay type: functional; outline: as §2
[27] = tested on: Bel-7402; experiment: Cell cycle arrest in human Bel7402 cells assessed as accumulation at G2/M phase at 0.15 uM after 48 hrs by propidium iodide staining-based FACS analysis (reference value: 12.60 %); assay type: functional; outline: as §2
[28] = tested on: Bel-7402; experiment: Cell cycle arrest in human Bel7402 cells assessed as accumulation at S phase at 0.6 uM after 48 hrs by propidium iodide staining-based FACS analysis (reference value: 39.17 %).; assay type: functional; outline: as §2
[29] = tested on: Bel-7402; experiment: Cell cycle arrest in human Bel7402 cells assessed as accumulation at S phase at 0.3 uM after 48 hrs by propidium iodide staining-based FACS analysis (reference value: 39.17 %); assay type: functional; outline: as §2
[30] = tested on: Bel-7402; experiment: Cell cycle arrest in human Bel7402 cells assessed as accumulation at S phase at 0.15 uM after 48 hrs by propidium iodide staining-based FACS analysis (reference value: 39.17 %); assay type: functional; outline: as §2
[31] = tested on: Bel-7402; experiment: Cell cycle arrest in human Bel7402 cells assessed as accumulation at G1 phase at 0.6 uM after 48 hrs by propidium iodide staining-based FACS analysis (reference value: 48.23 %); assay type: functional; outline: as §2
[32] = tested on: Bel-7402; experiment: Cell cycle arrest in human Bel7402 cells assessed as accumulation at G1 phase at 0.3 uM after 48 hrs by propidium iodide staining-based FACS analysis (reference value: 48.23 %); assay type: functional; outline: as §2
[33] = tested on: Bel-7402; experiment: Cell cycle arrest in human Bel7402 cells assessed as accumulation at G1 phase at 0.15 uM after 48 hrs by propidium iodide staining-based FACS analysis (reference value: 48.23 %); assay type: functional; outline: as §2
[34] = tested on: Bel-7402; experiment: Induction of apoptosis in human Bel7402 cells assessed as reduction in Bcl2 expression after 48 hrs by Western blotting analysis; assay type: functional, cell-based
Outline: (§3)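 Bel-7402 cells treated with vehicle control or compound at 0.15, 0.3 or […] (so in the source). Lysates at […] protein per lane (so in the source) separated by 10% SDS-PAGE, transferred to nitrocellulose and immunoblotted, with β-actin measured as reference. Significance vs. vehicle control marked at P < 0.05 and P < 0.01.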

[35] = tested on: Bel-7402; experiment: Induction of apoptosis in human Bel7402 cells assessed as increase in Fas expression after 48 hrs by Western blotting analysis; assay type: functional, cell-based; outline: as §3
[36] = tested on: Bel-7402; experiment: Induction of apoptosis in human Bel7402 cells assessed as increase in caspase 9 expression after 48 hrs by Western blotting analysis; assay type: functional, cell-based; outline: as §3
[37] = tested on: Bel-7402; experiment: Induction of apoptosis in human Bel7402 cells assessed as increase in caspase 8 expression after 48 hrs by Western blotting analysis; assay type: functional, cell-based; outline: as §3
[38] = tested on: Bel-7402; experiment: Induction of apoptosis in human Bel7402 cells assessed as increase in caspase 3 expression after 48 hrs by Western blotting analysis; assay type: functional, cell-based; outline: as §3
[39] = tested on: Bel-7402; experiment: Induction of apoptosis in human Bel7402 cells assessed as increase in Bax expression after 48 hrs by Western blotting analysis; assay type: functional, cell-based; outline: as §3
[40] = tested on: Bel-7402; experiment: Induction of apoptosis in human Bel7402 cells assessed as increase in cytochrome C expression after 48 hrs by Western blotting analysis; assay type: functional, cell-based; outline: as §3
[41] = tested on: Bel-7402; experiment: Induction of mitochondrial membrane depolarization in human Bel7402 cells assessed as apoptotic cells after 48 hrs by JC-1 staining-based flow cytometry; assay type: functional, cell-based
Outline: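 In triplicate, Bel-7402 cells cultured overnight, then incubated with compound (0, 0.15, 0.3, […] as printed) or vehicle for 48 h, stained with the lipophilic cationic dye JC-1. Cells with collapsed mitochondrial membrane potential counted by flow cytometry.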

[42] = tested on: Bel-7402; experiment: Induction of mitochondrial membrane depolarization in human Bel7402 cells assessed as normal cells at 0.6 uM after 48 hrs by JC-1 staining-based flow cytometry; assay type: functional

C=C1C(=O)[C@@]23C(=O)O[C@H]4CCC(C)(C)[C@H]5[C@H](O)OC[C@@]45[C@@H]2CC[C@@H]1[C@H]3OC(=O)c1ccc(C)cc1
IC50 [1]: 450 nM | IC50 [2]: 1010 nM | IC50 [3]: 610 nM | IC50 [4]: 140 nM

C=C1C(=O)[C@@]23C(=O)O[C@H]4CCC(C)(C)[C@H]5[C@H](O)OC[C@@]45[C@@H]2CC[C@@H]1[C@H]3OC(=O)c1ccc(Cl)cc1
Activity [5]: 82.4% | Activity [6]: 50.5% | Activity [7]: 33.3% | Activity [8]: 14.3% | Activity [9]: 28.1% | Activity [10]: 18.5% | Activity [11]: 5.5% | viability at 0.6 µM [12]: 48.8% | viability at 0.3 µM [13]: 66.5% | viability at 0.15 µM [14]: 84.6% | Activity [15]: 22.4% | Activity [16]: 14.8% | Activity [17]: 8.8% | Activity [18]: 0.7% | Activity [19]: 0.3% | Activity [20]: 1% | Activity [21]: Dose-dependent effect | Activity [22]: 31.97% | Activity [23]: 14.86% | Activity [24]: 2.07% | Activity [25]: 28.76% | Activity [26]: 20.48% | Activity [27]: 15.1% | Activity [28]: 20.17% | Activity [29]: 29.24% | Activity [30]: 38.72% | Activity [31]: 51.07% | Activity [32]: 50.28% | IC50 [1]: 280 nM | IC50 [2]: 870 nM | IC50 [3]: 1220 nM | IC50 [4]: 240 nM | Activity [33]: 46.18% | Activity [34]: Dose-dependent effect | Activity [35]: Dose-dependent effect | Activity [36]: Dose-dependent effect | Activity [37]: Dose-dependent effect | Activity [38]: Dose-dependent effect | Activity [39]: Dose-dependent effect | Activity [40]: Dose-dependent effect | Activity [41]: Dose-dependent effect | Activity [42]: 54.4%

C=C1C(=O)[C@@]23C(=O)O[C@H]4CCC(C)(C)[C@H]5[C@H](O)OC[C@@]45[C@@H]2CC[C@@H]1[C@H]3O
IC50 [3]: 14200 nM
